Activity calls are given as the source filed them.
Tests used:
Mus musculus [1] = assay: Mean survival time of the treated mice (Mus musculus) beyond that of the control animals against Plasmodium berghei at dose 40(mg/kg); Experiment II; assay type: functional
Mus musculus [2] = assay: Mean survival time of the treated mice (Mus musculus) beyond that of the control animals against Plasmodium berghei at dose 640(mg/kg); Experiment I; not active; assay type: functional
Mus musculus [3] = assay: Mean survival time of the treated mice (Mus musculus) beyond that of the control animals against Plasmodium berghei at dose 160 (mg/kg); Experiment II; assay type: functional
Mus musculus [4] = assay: Mean survival time of the treated mice (Mus musculus) beyond that of the control animals against Plasmodium berghei at dose 320(mg/kg); Experiment I; assay type: functional
Mus musculus [5] = assay: Mean survival time of the treated mice (Mus musculus) beyond that of the control animals against Plasmodium berghei at dose 20(mg/kg); Experiment II; assay type: functional
Plasmodium falciparum [6] = assay: […] antimalarial activity against Plasmodium falciparum D6; assay type: functional, organism-based
Mus musculus [7] = assay: Mean survival time of the treated mice (Mus musculus) beyond that of the control animals against Plasmodium berghei at dose 640(mg/kg); Experiment II; Survival beyond 60 days is considered curative (C); assay type: functional
Mus musculus [8] = assay: Mean survival time of the treated mice (Mus musculus) beyond that of the control animals against Plasmodium berghei at dose 20(mg/kg); Experiment I; assay type: functional
Plasmodium falciparum [9] = assay: […] antimalarial activity against Plasmodium falciparum W-2; assay type: functional, organism-based
Mus musculus [10] = assay: Mean survival time of the treated mice (Mus musculus) beyond that of the control animals against Plasmodium berghei at dose 40(mg/kg); Experiment I; assay type: functional
Mus musculus [11] = assay: Mean survival time of the treated mice (Mus musculus) beyond that of the control animals against Plasmodium berghei at dose 80(mg/kg); Experiment I; assay type: functional
Mus musculus [12] = assay: Mean survival time of the treated mice (Mus musculus) beyond that of the control animals against Plasmodium berghei at dose 160 (mg/kg); Experiment I; assay type: functional
Mus musculus [13] = assay: Mean survival time of the treated mice (Mus musculus) beyond that of the control animals against Plasmodium berghei at dose 320(mg/kg); Survival beyond 60 days is considered curative; Experiment II; active(A); assay type: functional
[14] = Resistance index is defined as the ratio of IC50 of Plasmodium falciparum(W-2) clone to IC50 of Plasmodium falciparum(D6) clone; assay type: functional
Method in brief: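 Ratio of IC50 W-2 to IC50 D-6 for P. falciparum. […] Activity is read as inhibition of tritiated hypoxanthine uptake.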

Mus musculus [15] = assay: Mean survival time of the treated mice (Mus musculus) beyond that of the control animals against Plasmodium berghei at dose 80(mg/kg); Experiment II; assay type: functional
Mus musculus [16] = assay: Mean survival time of the treated mice (Mus musculus) beyond that of the control animals against Plasmodium berghei at dose 160 mg/kg); assay type: functional
Mus musculus [17] = assay: Mean survival time of the treated mice (Mus musculus) beyond that of the control animals against Plasmodium berghei at dose 640(mg/kg); Survival beyond 60 days is considered curative; assay type: functional
Mus musculus [18] = assay: Mean survival time of the treated mice (Mus musculus) beyond that of the control animals against Plasmodium berghei at dose 40(mg/kg); assay type: functional
Mus musculus [19] = assay: Mean survival time of the treated mice (Mus musculus) beyond that of the control animals against Plasmodium berghei at dose 80(mg/kg); assay type: functional
Plasmodium berghei = assay: […] antimalarial activity against drug-resistant Plasmodium berghei KBG173; assay type: functional
Mus musculus [20] = assay: Mean survival time of the treated mice (Mus musculus) beyond that of the control animals against Plasmodium berghei at dose 20(mg/kg); assay type: functional
Mus musculus [21] = assay: Mean survival time of the treated mice (Mus musculus) beyond that of the control animals against Plasmodium berghei at dose 320(mg/kg); assay type: functional
Mus musculus [22] = assay: Mean survival time of the treated mice (Mus musculus) beyond that of the control animals against Plasmodium berghei at dose 160 (mg/kg); Experiment II; active (A); assay type: functional
Mus musculus [23] = assay: Mean survival time of the treated mice (Mus musculus) beyond that of the control animals against Plasmodium berghei at dose 640(mg/kg); Experiment I; assay type: functional
Mus musculus [24] = assay: Mean survival time of the treated mice (Mus musculus) beyond that of the control animals against Plasmodium berghei at dose 320(mg/kg); Survival beyond 60 days is considered curative; Experiment II; Survival beyond 60 days is considered curative (C); assay type: functional
Mus musculus [25] = assay: Mean survival time of the treated mice (Mus musculus) beyond that of the control animals against Plasmodium berghei at dose 640(mg/kg); Experiment II; Survival beyond 60 days is considered curative (C).; assay type: functional
Mus musculus [26] = assay: Mean survival time of the treated mice (Mus musculus) beyond that of the control animals against Plasmodium berghei at dose 320(mg/kg); Survival beyond 60 days is considered curative; Experiment I; assay type: functional

Row | Compound | T-C (Mus musculus [1]) | T-C (Mus musculus [2]) | T-C (Mus musculus [3]) | T-C (Mus musculus [4]) | T-C (Mus musculus [5]) | IC50 (Plasmodium falciparum [6]) | T-C (Mus musculus [7]) | T-C (Mus musculus [8]) | IC50 (Plasmodium falciparum [9]) | T-C (Mus musculus [10]) | T-C (Mus musculus [11]) | T-C (Mus musculus [12]) | T-C (Mus musculus [13]) | Resistance index [14] | T-C (Mus musculus [15]) | ED50 (Plasmodium berghei) | other results
1 | CC1CCC2(CC1)OOC1(CCC(C)CC1)OO2 (stereo unspecified) | 0.5 days | 1 days | 3.2 days | 1.9 days | 0.3 days | 8.2 nM | 1 days | 0.1 days | 58 nM | 0.4 days | 0.1 days | 2.4 days | 13 days | 7.1 | 2 days | – | –
2 | C[C@@H]1CC[C@H]2[C@@H](C)C(=O)O[C@@H]3O[C@@]4(C)CC[C@@H]1[C@]32OO4 [ARTEMISININ] | – | – | – | – | – | 4.7 nM | – | – | 2.2 nM | – | – | – | – | 0.47 | – | 607 mg/kg | T-C (Mus musculus [16]): 3.9 days; T-C (Mus musculus [17]): 2 days; T-C (Mus musculus [18]): 1.7 days; T-C (Mus musculus [19]): 2.3 days; T-C (Mus musculus [20]): 1.5 days; T-C (Mus musculus [21]): 5.1 days
3 | C[C@@H]1CCCCC12OOC1(CCCC[C@@H]1C)OO2 (stereo partly specified) [WR-148999] | 1.2 days | – | – | 1 days | 0.7 days | 6.9 nM | 5 days | 0.2 days | 3.4 nM | 1.8 days | 1.6 days | 9.6 days | – | 0.49 | 5 days | 382 mg/kg | T-C (Mus musculus [22]): 12 days; T-C (Mus musculus [23]): 3 days; T-C (Mus musculus [24]): 3 days
4 | CC1CC(C)CC2(C1)OOC1(CC(C)CC(C)C1)OO2 (stereo unspecified) | 1 days | inactive | 5.8 days | – | 0.6 days | 50 nM | – | 1.5 days | 13 nM | 1.3 days | 2.4 days | 5.5 days | 7.4 days | 0.26 | 3.8 days | – | T-C (Mus musculus [25]): 2 days; T-C (Mus musculus [26]): 1 days

Source: ChEMBL document CHEMBL1126302, “Dispiro-1,2,4,5-tetraoxanes: a new class of antimalarial peroxides” (J Med Chem, 1992)
